The values below come from ChEMBL document CHEMBL1811832, “Transformation of isosteviol lactam by fungi and the suppressive effects of its transformed products on LPS-induced iNOS expression in macrophages” (2011).

In the test the test system is RAW264.7. The experiment in a line: Antiinflammatory activity against mouse RAW264.7 cells assessed as inhibition of LPS-induced iNOS mRNA expression at 10 uM after 24 hrs by RT-PCR relative to control. In kind it is functional. Summed up: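 Murine RAW 264.7 macrophages stimulated with LPS 100 ng/mL for 4 h, then treated with compound at 10 μM for 24 h with LPS still present; dexamethasone as reference. Total RNA extracted with TRIzol, oligo(dT)-primed cDNA, real-time PCR (50 cycles, dissociation-curve check). iNOS mRNA expressed as fold relative to LPS-only cells; mean ± SEM, n = 3, paired two-tailed t-test.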
For the molecule `C[C@]12CC[C@H]3[C@]4(C)CCC[C@@](C)(C(=O)O)[C@H]4CC[C@@]3(C1)[C@H](Cl)C(=O)N2`, the “fold change (FC)” value is reported as 0.85.
For `C[C@@]12CC[C@@H]3[C@@](CC[C@H]4[C@@]3(C)CCC[C@@]4(C)C(=O)O)(CC(=O)N1)C2` [ISOSTEVIOL LACTAM], the “fold change (FC)” value worked out at 0.15.
The figure for `C[C@@]12CC[C@@H]3[C@@](CC[C@H]4[C@@]3(C)CCC[C@@]4(C)C(=O)O)(CC1=O)C2` [ISOSTEVIOL] is 0.29; for `CC1=C[C@@]2(CC#N)CC[C@H]3[C@](C)([C@@H]2CC1)[C@@H](O)CC[C@@]3(C)C(=O)O` it is 0.43.
For `C=C1C[C@@]2(CC#N)CC[C@H]3[C@@](C)(CCC[C@@]3(C)C(=O)O)[C@@H]2C[C@H]1Cl`, the “fold change (FC)” value stood at 0.3.
As to `CCO[C@@H]1C[C@@H]2[C@@](CC#N)(C=C1C)CC[C@H]1[C@@]2(C)CCC[C@@]1(C)C(=O)O`, the “fold change (FC)” value turned out to be 0.21.
Turning to `CC1=C[C@@]2(CC#N)CC[C@H]3[C@@](C)(CCC[C@@]3(C)C(=O)O)[C@@H]2CC1`, the “fold change (FC)” value stood at 0.48.
For the molecule `C[C@@H]1C[C@H]2[C@@H]3CCC4=CC(=O)C=C[C@]4(C)[C@@]3(F)[C@@H](O)C[C@]2(C)[C@@]1(O)C(=O)CO` [DEXAMETHASONE], the “fold change (FC)” value was 0.16.
In the case of `C[C@@]12CC[C@H]3[C@]4(C)CCC[C@@](C)(C(=O)O)[C@H]4C[C@H](O)[C@]3(CC(=O)N1)C2` it was 0.61; in that of `CC1=CC[C@@H]2[C@](CC#N)(CC[C@H]3[C@@]2(C)CCC[C@@]3(C)C(=O)OCCO)C1`, 0.5; in that of `CC1=CC[C@@H]2[C@](CC#N)(CC[C@H]3[C@@]2(C)CCC[C@@]3(C)C(=O)O)C1`, 0.63.
Take `CC1=C[C@@]2(CC#N)[C@@H](O)C[C@H]3[C@@](C)(CCC[C@@]3(C)C(=O)O)[C@@H]2CC1`: the “fold change (FC)” value is listed as 0.12.
As for `CO[C@H]1C[C@@H]2[C@@](CC#N)(C=C1C)CC[C@H]1[C@@]2(C)CCC[C@@]1(C)C(=O)O`, the “fold change (FC)” value was determined as 0.2.
For `C[C@@]12CCC[C@@](C)(C(=O)O)[C@H]1CC[C@]13CC(=O)N[C@](C)(C1)[C@@H](O)C[C@H]32`, the “fold change (FC)” value is 0.13.
As to `C[C@@]12CC[C@@H]3[C@@](CC[C@H]4[C@@]3(C)CCC[C@@]4(C)C(=O)O)(C/C1=N\O)C2` [ISOSTEVIOL OXIME], the “fold change (FC)” value is reported as 0.15.
